Measurements published in ChEMBL document CHEMBL1146230, “New analogues of the potent cytotoxic saponin OSW-1” (J Med Chem, 2007).

What was measured:
[1] = Cytotoxicity against mouse NIH 3T3 cells after 72 hrs; format: cell-based, NIH3T3; settings: read-out: TCS50
In short: (§1)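 Cells grown in DMEM with 10% fetal calf serum, 4 mM glutamine, penicillin/streptomycin, 37 °C, 5% CO2. About 1.25×10^5 cells/mL seeded and stabilized 3 h. Compounds added in DMSO as serial (usually 6- and 4-fold) dilutions, top well usually 50 µM, DMSO final ≤0.6%. After 72 h, Calcein AM for 1 h, fluorescence read. Survival taken vs DMSO controls; TCS50 from dose-response curves; mean ± SD of three experiments.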

MCF7 = experiment: Cytotoxicity against MCF7 cells after 72 hrs; format: functional, Homo sapiens; in short: as §1
K562 = experiment: Cytotoxicity against K562 cells after 72 hrs; format: functional, Homo sapiens; in short: as §1
G-361 = experiment: Cytotoxicity against human G361 cells after 72 hrs; format: functional; in short: as §1
[2] = Cytotoxicity against ARN8 cells after 72 hrs; format: functional, Homo sapiens; in short: as §1
HOS = experiment: Cytotoxicity against HOS cells after 72 hrs; format: functional, Homo sapiens; in short: as §1
CCRF-CEM = experiment: Cytotoxicity against CEM cells after 72 hrs; format: functional, Homo sapiens; in short: as §1
HeLa = experiment: Cytotoxicity against HeLa cells after 72 hrs; format: functional, Homo sapiens; in short: as §1
A549 = experiment: Cytotoxicity against A549 cells after 72 hrs; format: functional, Homo sapiens; in short: as §1

SMILES | CC50 at 72 h [1] [µM] | TCS50 (MCF7) [nM] | TCS50 (K562) [nM] | TCS50 (G-361) [nM] | TCS50 [2] [nM] | TCS50 (HOS) [nM] | TCS50 (CCRF-CEM) [nM] | TCS50 (HeLa) [nM] | TCS50 (A549) [nM]
COc1ccc(C(=O)O[C@H]2[C@H](O[C@H]3C[C@H]4[C@@H]5CC=C6C[C@@H](O)CC[C@]6(C)[C@H]5CC[C@]4(C)[C@@]3(O)[C@H](C)C(=O)CCC(C)C)OC[C@@H](O)[C@@H]2O)cc1 | > 50 | 3500 | 1800 | 3500 | 1500 | 7200 | 1000 | 2300 | 7200
CCCC(=O)[C@@H](C)[C@@]1(O)[C@@H](O[C@@H]2OC[C@H](O)[C@@H](O[C@@H]3OC[C@@H](O)[C@H](O)[C@H]3OC(=O)c3ccc(OC)cc3)[C@@H]2OC(C)=O)C[C@H]2[C@@H]3CC=C4C[C@@H](O)CC[C@]4(C)[C@H]3CC[C@@]21C | > 50 | 90 | 1.4 | 3100 | 3 | 140 | 0.5 | 12 | 0.9
COc1ccc(C(=O)O[C@H]2[C@H](O[C@@H]3[C@@H](OC(C)=O)[C@H](O[C@H]4C[C@H]5[C@@H]6CC=C7C[C@@H](O)CC[C@]7(C)[C@H]6CC[C@]5(C)[C@@]4(O)[C@H](C)C(=O)CCC(C)C)OC[C@@H]3O)OC[C@@H](O)[C@@H]2O)cc1 | > 50 | 50 | 0.8 | 1000 | 4 | 40 | 0.3 | 8 | 0.5
CC(=O)O[C@H]1[C@H](O[C@H]2C[C@H]3[C@@H]4CC=C5C[C@@H](O)CC[C@]5(C)[C@H]4CC[C@]3(C)[C@@]2(O)[C@H](C)C(=O)CCC(C)C)OC[C@H](O)[C@@H]1O | > 50 | 1300 | 430 | 2200 | 1950 | 4200 | 200 | 570 | 4200
CCCCCC(=O)[C@@H](C)[C@@]1(O)[C@@H](O[C@@H]2OC[C@H](O)[C@H](O[C@@H]3OC[C@@H](O)[C@H](O)[C@H]3OC(=O)c3ccc(OC)cc3)[C@H]2OC(C)=O)C[C@H]2[C@@H]3CC=C4C[C@@H](O)CC[C@]4(C)[C@H]3CC[C@@]21C | > 50 | 40 | 0.7 | 1400 | 0.6 | 42 | 0.2 | 8 | 0.5
CCCCCOC[C@@H](C)[C@@]1(O)[C@@H](O[C@@H]2OC[C@H](O)[C@H](O[C@@H]3OC[C@@H](O)[C@H](O)[C@H]3OC(=O)c3ccc(OC)cc3)[C@H]2OC(C)=O)C[C@H]2[C@@H]3CC=C4C[C@@H](O)CC[C@]4(C)[C@H]3CC[C@@]21C | > 50 | 860 | <400 | 1900 | <400 | 1800 | <200 | 350 | <200
COc1ccc(C(=O)O[C@H]2[C@H](O[C@@H]3[C@@H](OC(C)=O)[C@H](O[C@@H](CCC(C)C)[C@@H](C)[C@@]4(O)C(=O)C[C@H]5[C@@H]6CC=C7C[C@@H](O)CC[C@]7(C)[C@H]6CC[C@@]54C)OC[C@@H]3O)OC[C@@H](O)[C@@H]2O)cc1 | > 50 | 3400 | 430 | 14400 | 500 | 11700 | 280 | 1000 | 480
COc1cccc2c1C(=O)c1c(O)c3c(c(O)c1C2=O)C[C@@](O)(C(C)=O)C[C@@H]3O[C@H]1C[C@H](N)[C@H](O)[C@H](C)O1 [DAUNORUBICIN] | – | 140 | 230 | 670 | – | 330 | 62 | 670 | –
